Results pooled from the literature.
Compare with care: the assays were run in different laboratories.
Target: Protein-tyrosine kinase 6 (PTK6, Homo sapiens, UniProt Q13882)

| Structure (SMILES) | assay | conditions | quantity | value |
| --- | --- | --- | --- | --- |
| CS(=O)(=O)CCNCc1ccc(-c2ccc3ncnc(Nc4ccc(OCc5cccc(F)c5)c(Cl)c4)c3c2)o1 | cell-free assay | 0.5 µM | remaining signal | 103% |
| O=C(Nc1cnn(-c2csc(C(=O)NC3COC3)c2)c1)Nc1ccccc1Cl | enzyme activity, inhibitor | 5 µM | remaining activity | 118% |
| COc1cc(/C=C/C(=O)CC(=O)/C=C/c2ccc(O)c(OC)c2)ccc1O | enzyme activity, inhibitor | 1 µM | activity vs control | 85% |
| Cc1cc(C)c(-n2ccn3nc(-c4cccnc4)cc23)cc1NC(=O)c1cc(C#N)cc(S(F)(F)(F)(F)F)c1 | cell-free assay, competition with immobilised ligand | 0.1 µM | remaining binding | 99.5% |
| C=CC(=O)Nc1cc(Nc2nccc(Nc3cc(Cl)c(F)cc3C(C)(C)O)n2)c(OC)cc1N1CC[C@@H](N(C)C)C1 | enzyme activity, inhibitor | 1 µM | inhibition | 63% |
| Nc1ncnc2occ(-c3ccc(NC(=O)Nc4cc(C(F)(F)F)ccc4F)cc3)c12 | cell-free assay, inhibitor | 20 µM | remaining signal | 20% |
| CCN(CC)CCNC(=O)c1c(C)[nH]c(/C=C2\C(=O)Nc3ccc(F)cc32)c1C | enzyme activity, inhibitor | 0.3 µM | inhibition | 6% |
| FC(F)(F)Oc1cccc(-c2cnc3ccc(-c4ccncc4)nn23)c1 | enzyme activity, inhibitor, radiometric | 5 µM | activity vs control | 70% |
| CNC(=O)c1cc2c(Oc3ccc(NC(=O)C4(C(=O)Nc5ccc(F)cc5)CC4)cc3)ccnc2cc1OC | enzyme activity, inhibitor, radiometric | 1 µM | inhibition | 98% |
| O=C(Nc1cnn(-c2csc(C(=O)NC3COC3)c2)c1)Nc1c(F)cccc1Cl | enzyme activity, inhibitor | 5 µM | remaining activity | 85.7% |
| COc1cc(Nc2cnc(C#N)c(O[C@H](C)CN(C)C)n2)ncc1-c1cnn(C)c1 | enzyme activity, inhibitor, radiometric | 1 µM | remaining activity | 98% |
| CN(C)C1CCN(CC#Cc2nn(C3CCCC3)c3nc(NCc4ccccc4)ncc23)C1 (stereo not drawn) | enzyme activity, inhibitor, FRET | 1 µM | inhibition | 1% |
| COc1cc2ncnc(Nc3ccc(Oc4ccccc4)c(C)c3C)c2cc1OC | enzyme activity, inhibitor | 1 µM | inhibition | 93% |
| CS(=O)(=O)N1CCCC(NC(=O)[C@H](CCC2CCCCC2)NC(=O)c2ccc(CNc3ncnc4c3nnn4-c3ccccc3)cc2)C1 (stereo partly drawn) | cell-free assay, competition with immobilised ligand | 0.1 µM | remaining binding | 76% |
| Cc1ccc(Nc2nccc(N(C)c3ccc4c(C)n(C)nc4c3)n2)cc1S(N)(=O)=O | enzyme activity, inhibitor | 0.3 µM | inhibition | 23% |
| O=C1CCc2cc(Nc3cc(OC4CCOCC4)c([N+](=O)[O-])cc3Cl)ccc2N1 | cell-free assay, competition with immobilised ligand | 1 µM | remaining binding | 100% |
| CC(C)(C)c1nc(-c2cccc(NS(=O)(=O)c3c(F)cccc3F)c2F)c(-c2ccnc(N)n2)s1 | enzyme activity, inhibitor, radiometric | 1 µM | remaining activity | 26% |
| CCC(=O)N[C@H]1CC[C@@H](C(=O)N(C)c2ccc(-c3nc4ccccc4o3)cc2)C1 | cell-free assay, competition with immobilised ligand | 1 µM | remaining binding | 100% |
| CC(C)(O)[C@H]1CC[C@H](Nc2ccc3ncc(-c4cccc(C(F)(F)F)c4)n3n2)CC1 | enzyme activity, inhibitor | 1 µM | remaining activity | 50.4% |
| CN(c1ccnc(CNc2nc(Nc3ccc4c(c3)CC(=O)N4)ncc2C(F)(F)F)n1)S(C)(=O)=O | cell-free assay, competition with immobilised ligand | 1 µM | remaining binding | 100% |
| Cc1ccc(C(=O)NCc2ccsc2)cc1C#Cc1cn(C(C)C)c2ncnc(N)c12 | enzyme activity, inhibitor | 1 µM | activity vs control | 7% |
| Cc1nc(Cc2cccc(C(F)(F)F)c2)sc1-c1ccc(C(N)=O)nc1 | cell-free assay, competition with immobilised ligand | 1 µM | remaining binding | 100% |
| Cc1cc(NC(=O)c2cccc3cc(-c4cccc5[nH]nc(N)c45)ccc23)ccc1F | enzyme activity, inhibitor | 0.1 µM | activity vs control | 97% |
| CC(=O)N1CCC(c2ccc(C(=O)NC3=NCCN3)cc2C(F)(F)F)CC1 | cell-free assay, competition with immobilised ligand | 1 µM | remaining binding | 88% |
| CNC(=O)c1cc(Oc2ccc(NC(=O)Nc3ccc(Cl)c(C(F)(F)F)c3)cc2)ccn1 | enzyme activity, inhibitor | 10 µM | inhibition | 58% |
| N#CCCc1ccc2c(c1)-c1[nH]c3ccc([N+](=O)[O-])cc3c1CC(=O)N2 | cell-free assay | 0.5 µM | remaining signal | 94.6% |
| O=C(N1CCS(=O)(=O)CC1)N1C[C@H](c2ccc(OC(F)(F)F)cc2)C[C@H](c2nc(C3CC3)no2)C1 | cell-free assay, competition with immobilised ligand | 1 µM | remaining binding | 100% |
